Legend:
Homo sapiens [1] = assay: Inhibition of human Hsp70 expressed in Escherichia coli BL21(DE3) assessed as suppression of Hdj2-activated ATPase activity at 100 uM dosed 15 mins after Hsp70 and Hdj2 pre-incubation and measured after 60 mins by TLC based steady state ATPase assay relative to control
Method in brief: (§1)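 Hsp70 ATPase activity measured with Hdj2 (Hsp40) at a 1:0.5 Hsp70:Hsp40 molar ratio. Activity was normalized to DMSO-matched reactions lacking compound. Values are the means of three independent experiments.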

Homo sapiens [2] = species: Homo sapiens; assay: Inhibition of human Hsp70 expressed in Escherichia coli BL21(DE3) assessed as suppression of ATPase activity at 100 uM after 60 mins by TLC based steady state ATPase assay relative to control
Method in brief: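 Hsp70 ATPase activity measured without cochaperone. Activity was normalized to reactions with no compound but an equal amount of DMSO. Values are the means of three independent experiments.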

[3] = target: Large T antigen (Simian virus 40) (UniProt P03070); assay: Inhibition of ATPase activity of SV40 T antigen expressed in baculovirus at 10 uM by antibody affinity chromatography relative to control; details: Betapolyomavirus macacae
Sequence of Large T antigen (Simian virus 40) (P03070 whole entry): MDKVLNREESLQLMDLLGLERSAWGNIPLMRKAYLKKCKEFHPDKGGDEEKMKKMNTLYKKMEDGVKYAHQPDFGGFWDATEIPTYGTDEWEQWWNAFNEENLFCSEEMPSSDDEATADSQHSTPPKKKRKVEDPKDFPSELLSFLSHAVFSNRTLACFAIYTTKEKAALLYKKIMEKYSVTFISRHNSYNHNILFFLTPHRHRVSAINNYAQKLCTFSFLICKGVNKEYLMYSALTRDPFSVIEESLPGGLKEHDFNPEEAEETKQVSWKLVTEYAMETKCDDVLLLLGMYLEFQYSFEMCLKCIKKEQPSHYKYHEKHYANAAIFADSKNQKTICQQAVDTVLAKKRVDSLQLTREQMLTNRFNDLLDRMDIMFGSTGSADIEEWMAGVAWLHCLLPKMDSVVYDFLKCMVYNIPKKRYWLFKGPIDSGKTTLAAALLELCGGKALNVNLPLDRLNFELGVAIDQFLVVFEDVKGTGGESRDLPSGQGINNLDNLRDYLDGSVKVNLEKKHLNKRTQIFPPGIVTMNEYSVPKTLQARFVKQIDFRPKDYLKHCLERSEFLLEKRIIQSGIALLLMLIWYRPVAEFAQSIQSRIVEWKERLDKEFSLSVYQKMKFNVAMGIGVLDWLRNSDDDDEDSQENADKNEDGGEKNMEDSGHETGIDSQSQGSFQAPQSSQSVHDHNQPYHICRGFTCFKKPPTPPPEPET
Method in brief: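 Purified T antigen ATPase activity measured with test agent at a final concentration of 10 μM. Activity was normalized to reactions with no compound but an equal amount of DMSO. Values are the means of three independent experiments.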

[4] = Cytotoxicity against human RMS13 cells assessed as cell growth inhibition after 24 hrs by cell titer-glo assay; format: toxicity, cell-based
Method in brief: (§2)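 Growth of MCF7 breast cancer cells and RMS13 rhabdomyosarcoma cells measured in the presence of compound. Values are the means ± SD of 2 independent experiments, each run in triplicate.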

[5] = Cytotoxicity against human MCF7 cells assessed as cell growth inhibition after 48 hrs by cell titer-glo assay; format: toxicity, cell-based; method in brief: as §2
BK polyomavirus = assay: Antiviral activity against BK polyomavirus Gardner infected in human HFF cells assessed as reduction in DNA copy number after 7 days by PCR analysis; format: functional, cell-based; details: Betapolyomavirus hominis, 168 h
Method in brief: (§3)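 BK virus replication and viability measured in human foreskin fibroblasts. EC50 is the concentration giving 50% activity. CC50 is the concentration killing 50% of viable cells. Values come from two independent experiments.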

JC polyomavirus = assay: Antiviral activity against JC polyomavirus MAD-4 infected in grivet COS7 cells assessed as reduction in DNA copy number after 7 days by PCR analysis; format: functional, cell-based; details: MAD-4, COS-7, 168 h
Method in brief: (§4)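 JC virus replication and viability measured in COS7 green monkey kidney cells. EC50 is the concentration giving 50% activity. CC50 is the concentration killing 50% of viable cells. Values come from two independent experiments.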

[6] = Cytotoxicity against BK polyomavirus Gardner infected-human HFF cells assessed as reduction in cell viability after 7 days by cell titer-glo assay; format: toxicity, cell-based; details: for CC50: hff, 168 h; for CC50 at 168 h: HFF cells infected with BK polyomavirus Gardner; method in brief: as §3
[7] = Cytotoxicity against JC polyomavirus MAD-4 infected grivet COS7 cells assessed as reduction in cell viability after 7 days by cell titer-glo assay; format: toxicity, cell-based; details: chlorocebus aethiops, cos-7, 168 h; method in brief: as §4
[8] = Specificity index, ratio of CC50 for grivet COS7 cells to EC50 for JC polyomavirus MAD-4 infected in grivet COS7 cells; parameters: species or system COS-7
[9] = Partition coefficient, logP of the compound; format: physicochemical; details: octanol/water
[10] = Distribution coefficient, logD of the compound; format: physicochemical; details: octanol/water
Homo sapiens [11] = assay: Activation of human Hsp70 expressed in Escherichia coli BL21(DE3) assessed as stimulation of Hdj2-activated ATPase activity at 100 uM dosed 15 mins after Hsp70 and Hdj2 pre-incubation and measured after 60 mins by TLC based steady state ATPase assay relative to control; method in brief: as §1

| SMILES | fold change (FC) (Homo sapiens [1]) | fold change (FC) (Homo sapiens [2]) | fold change (FC) [3] | GI50 at 24 h [4] | GI50 at 48 h [5] | also measured |
| --- | --- | --- | --- | --- | --- | --- |
| CC1=C(C(=O)OCc2ccccc2)C(c2ccc(-c3ccccc3C)cc2)NC(=O)N1CCCCCc1nnn[nH]1 (stereo not given) | 3 | 1.4 | 2.1 | 100 µM | 72 µM |  |
| CC1=C(C(=O)OCc2ccccc2)C(c2ccc(-c3ccccc3)cc2)NC(=S)N1Cc1ccc(-c2nnn[nH]2)cc1 (stereo not given) | 4.5 | 1.4 | 5.5 | 87 µM | 140 µM |  |
| CC1=C(C(=O)OCc2ccccc2)C(c2ccc(-c3ccccc3C)cc2)NC(=O)N1Cc1ccc(-c2nnn[nH]2)cc1 (stereo not given) |  |  |  | 73 µM | 140 µM | EC50 (BK polyomavirus): 1.7 µM; EC50 (JC polyomavirus): 4.2 µM; CC50 [6]: 20 µM; CC50 [7]: 21 µM |
| CCCCCCN(C(=O)CCCCCN1C(=O)NC(c2ccc(-c3ccccc3)cc2)C(C(=O)OCc2ccccc2)=C1C)C(C(=O)NCCCC)c1ccc(OCC(=O)OC)c(C(=O)OC)c1 (stereo not given) |  |  |  | 13 µM | 6 µM |  |
| CC1=C(C(=O)OCc2ccccc2)C(c2ccc(-c3ccccc3C)cc2)N(Cc2ccc(-c3nnn[nH]3)cc2)C(=S)N1 (stereo not given) | 4.8 | 1.3 | 7.5 | 62 µM |  |  |
| CC1=C(C(=O)OCc2ccccc2)C(c2ccc(-c3ccccc3)cc2)N(Cc2ccc(-c3nnn[nH]3)cc2)C(=O)N1 (stereo not given) | 5 | 1.2 | 2.3 |  |  |  |
| Nc1ccn(C[C@@H](CO)OCP(=O)(O)O)c(=O)n1.O.O [CIDOFOVIR] |  |  |  |  |  | EC50 (BK polyomavirus): 1.1 µM; EC50 (JC polyomavirus): 2 µM; CC50 at 168 h [6]: > 100 µM; CC50 [7]: 49 µM; Ratio CC50/EC50 [8]: 24 |
| CC1=C(C(=O)OCc2ccccc2)C(c2ccc(-c3ccccc3)cc2)N(Cc2ccc(-c3nnn[nH]3)cc2)C(=S)N1 (stereo not given) | 5.3 | 1.7 | 4.5 | 72 µM | 110 µM | EC50 (BK polyomavirus): 1.8 µM; EC50 (JC polyomavirus): 0.75 µM; CC50 [6]: 17 µM; CC50 [7]: 18 µM; Ratio CC50/EC50 [8]: 23; logP [9]: 6.4; logD [10]: 4.8 |
| CC1=C(C(=O)OCc2ccccc2)C(c2ccc(-c3ccccc3)cc2)NC(=O)N1CCCCCc1nnn[nH]1 (stereo not given) | 1.3 | 1.2 | 1.4 |  |  | EC50 (BK polyomavirus): 3.9 µM; EC50 (JC polyomavirus): 3.5 µM; CC50 at 168 h [6]: > 67 µM; CC50 [7]: 24 µM |
| CC1=C(C(=O)OCc2ccccc2)C(c2ccc(-c3ccccc3C)cc2)NC(=S)N1Cc1ccc(-c2nnn[nH]2)cc1 (stereo not given) | 3.7 |  | 7.7 | 68 µM | 160 µM |  |
| CC1=C(C(=O)OCc2ccccc2)C(c2ccc(-c3ccccc3)cc2)NC(=O)N1CCCCCC(=O)O (stereo not given) |  |  | 1.5 | 120 µM |  | fold change (FC) (Homo sapiens [11]): 1.5 |
| CC1=C(C(=O)OCc2ccccc2)C(c2ccc(-c3ccccc3)cc2)NC(=O)N1Cc1ccc(-c2nnn[nH]2)cc1 (stereo not given) | 5 |  | 2 | 96 µM | 160 µM |  |
| CC1=C(C(=O)OCc2ccccc2)C(c2ccc(-c3ccccc3C)cc2)NC(=S)N1CCCCCc1nnn[nH]1 (stereo not given) | 2.5 |  | 4.7 | 100 µM |  |  |
| CC1=C(C(=O)OCc2ccccc2)C(c2ccc(-c3ccccc3)cc2)N(CCCCCC(=O)O)C(=S)N1 (stereo not given) |  |  | 1.6 | 110 µM |  |  |
| CC1=C(C(=O)OCc2ccccc2)C(c2ccc(-c3ccccc3)cc2)NC(=S)N1CCCCCc1nnn[nH]1 (stereo not given) | 1.7 |  | 2.1 | 110 µM |  |  |
| CC1=C(C(=O)OCc2ccccc2)C(c2ccc(-c3ccccc3)cc2)NC(=S)N1CCCCCC(=O)O (stereo not given) |  |  | 1.5 | 100 µM |  |  |
